Source: ChEMBL document CHEMBL4316599, “Synthesis, in vitro and in vivo biological evaluation of substituted 3-(5-imidazo[2,1-b]thiazolylmethylene)-2-indolinones as new potent anticancer agents” (Eur J Med Chem, 2019)

Columns and labels:
Type in all cases: functional
[1] = system: CNS carcinoma cell; test: Cytotoxicity against human CNS cancer cells after 48 hrs by SRB assay; conditions: for CC50: read-out: LC50 (the source's name)
Method in brief: (§1)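 NCI-60 screen: single-dose pass at 10^-5 M, then a five-concentration assay from 10^-9 to 10^-4 M (highest 100 μM). Exposure was 48 h under standard NCI protocols. GI50, TGI and LC50 were derived per cell line and averaged by subpanel. Repeated tests are the mean of two experiments.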

[2] = system: Melanoma cell line; test: Cytotoxicity against human melanoma cells after 48 hrs by SRB assay; conditions: for CC50: read-out: LC50 (the source's name); method in brief: as §1
[3] = system: Leukemia cell; test: Cytotoxicity against human leukemia cells after 48 hrs by SRB assay; method in brief: as §1
[4] = system: NSCLC; test: Cytotoxicity against human NSCLC cells after 48 hrs by SRB assay; method in brief: as §1
[5] = Cytotoxicity against human COLON cells after 48 hrs by SRB assay; conditions: for CC50: read-out: LC50 (the source's name); method in brief: as §1
[6] = system: Ovarian carcinoma cell; test: Cytotoxicity against human ovarian cancer cells after 48 hrs by SRB assay; method in brief: as §1
[7] = system: Renal cancer cell line; test: Cytotoxicity against human renal cancer cells after 48 hrs by SRB assay; method in brief: as §1
[8] = system: Prostatic carcinoma cell; test: Cytotoxicity against human prostate cancer cells after 48 hrs by SRB assay; method in brief: as §1
[9] = system: Breast carcinoma cell; test: Cytotoxicity against human breast cancer cells after 48 hrs by SRB assay; method in brief: as §1

Structure (SMILES) | GI50 [1] [µM] | TGI [1] [µM] | CC50 [1] [µM] | GI50 [2] [µM] | TGI [2] [µM] | CC50 [2] [µM] | GI50 [3] [µM] | GI50 [4] [µM] | TGI [4] [µM] | GI50 [5] [µM] | TGI [5] [µM] | CC50 [5] [µM] | GI50 [6] [µM] | LC50 (50% lethal concentration) [6] [µM] | TGI [6] [µM] | GI50 [7] [µM] | TGI [7] [µM] | GI50 [8] [µM] | GI50 [9] [µM] | TGI [9] [µM] | other results
COc1cc2c(c(OC)c1OC)/C(=C\c1c(OC)nc3sc(C)cn13)C(=O)N2 | 7.79 | 33.6 | 81.4 | 7.86 | 65.7 | 95.6 | 5.73 | 9.26 | 58.8 | 6.89 | 69.9 | 97.2 | 13.8 | 93 | 63.2 | 9.36 | 45 | 11.3 | 5.37 | 29.2 | LC50 [4]: 99.4 µM; LC50 (50% lethal concentration) [7]: 98.2 µM; LC50 (concentration killing 50% of cells) [9]: 99.3 µM
O=C1Nc2ccccc2C1=Cc1c(-c2ccncc2)nc2sccn12 | 1.6 | 49.7 | 95 | 3.27 | 78.3 | 92.2 | 2.65 | 8.97 | 82.4 | 0.68 | 63.4 | 94.3 | 2.34 | 91.8 | 61.3 | 14.9 | 73.2 | 1.1 | 5.42 | 67.3 | TGI [3]: 92 µM; LC50 (50% lethal concentration) [7]: 92.4 µM
COc1ccc2c(c1)/C(=C/c1c(-c3ccncc3)nc3sccn13)C(=O)N2C | 0.38 | 63.1 |  | 5.97 | 85.3 |  | 0.35 | 0.55 | 82.4 | 0.34 | 78.8 | 93 | 1.14 | 93.2 | 62.4 | 0.5 | 65.5 | 0.39 | 0.44 | 80.1 | LC50 [3]: 96.1 µM; TGI [3]: 81.8 µM; TGI [8]: 68.8 µM
COc1cc2c(cc1C)NC(=O)/C2=C/c1c(OC)nc2sc(C)cn12 | 5.7 | 20.4 | 68.3 | 31.5 | 91.7 |  |  | 5.25 | 74.9 | 42.9 | 91.7 |  | 7.22 | 91.4 | 47.1 | 5.81 | 58.9 | 18.8 | 4.57 | 50.9 | LC50 [4]: 98 µM; LC50 (50% lethal concentration) [7]: 90.6 µM; LC50 (concentration killing 50% of cells) [9]: 91.4 µM
COc1nc2sc(C)cn2c1/C=C1/C(=O)Nc2c1ccc1ccccc21 | 0.42 | 38.6 | 82.9 | 0.52 | 43.3 | 95 | 0.34 | 2.82 | 45.3 | 0.37 | 34.6 | 71.1 | 0.62 | 91.2 | 35.3 | 1.06 | 38.3 | 0.3 | 0.79 | 51.3 | TGI [3]: 84.8 µM; LC50 [4]: 91.4 µM; LC50 (50% lethal concentration) [7]: 89.6 µM; TGI [8]: 35.2 µM; CC50 ([8]; read-out: LC50 (the source's name)): 75.9 µM
COc1nc2sc(C)cn2c1/C=C1/C(=O)Nc2ccc(O)cc21 | 4.76 | 64 |  | 4.88 | 38.6 | 94 | 3.32 | 7.54 | 72 | 4.79 | 78.2 | 98.2 | 12.8 |  | 63.5 | 6.58 | 79.4 | 7.59 | 4.57 | 66.2 | TGI [3]: 61.7 µM; TGI [8]: 96.2 µM
